Screening data: PubChem, several laboratories
Most compounds without a hit are left out; they make up all but 1.7% or so of the library.
SR-BI uptake up – activators of SR-BI mediated DiI-HDL uptake, primary screen, ldlA[mSR-BI] CHO cells, DiI fluorescence. AID 504775, 2011. activation, % at 12.5 µM. 320,000 tested, 0.096% active. 3 h; 100 = double the neutral-control signal;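 active = mean replicate activation of at least 60% and every replicate at or above 60%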
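Material: SR-BI-overexpressing, LDLR-lacking CHO cells; schedule: compound exposure 3 h, 37 °C; reagent: DiI-labelled HDL at 10 µg/mL final; technique: bottom-read fluorescence, 550/595 nm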
CaV13 ICDI inh – Disruptors of the CACNA1D IQ motif to Ca2+-dependent inactivation inhibitor domain association, primary screening, Förster resonance energy transfer in intact living …. HEK cells, CFP/YFP FRET ICDI-IQ, plate reader, 10 min; percent FRET-ratio fall versus neutral wells. inhibition, % at 12.3 µM. 340,000 tested, 0.098% active. AID 743397;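 active = mean replicate inhibition of at least 30% and at least 1% of replicates passing that level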
V-ATPase pH – regulators of yeast V-ATPase proton pumping, primary screen, pHLuorin cytosolic pH fluorescence; S. cerevisiae; response, % at 10 µM; 350,000 tested, 0.37% active; in the data active = response mostly above about 7.3%, no sharp cut-off; inactive = mostly below about 5.4%; note: actives read high
Vif imaging – HIV Vif self-association inhibitors, primary screen, imaging, HEK293T, single point; AID 602346, 2012; HEK293T cells, Vif self-association by quenched fluorescence, 24 h; 340,000 tested, 0.35% active; inhibition, % at 7.49 µM; in the data active = inhibition above about 50%, passing the limit was not always enough
NTR1 ag – agonists of human NTR1, primary screen, imaging, U2OS cells, beta-arrestin-GFP, high content | activation, % at 20 µM | Neurotensin receptor type 1 (Homo sapiens), P30989 | NTR1-U2OS beta-arrestin-GFP spot imaging, agonist mode | AID 493036, 2011 | 330,000 tested, 0.17% active;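 active = activation at or above 40% of the spot to cytoplasm intensity ratio, with at least 20 cells analyzed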
SR-BI DiI inh – inhibitors of SR-BI mediated HDL lipid uptake, primary screen, ldlA[mSR-BI] cells, fluorescence, single point; ldlA[mSR-BI] CHO cells, DiI-HDL uptake fluorescence, 3 h; 320,000 tested, 0.96% active; AID 488896, 2010; inhibition, % at 12.5 µM; Scavenger receptor class B member 1 (Mus musculus), Q61009;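 active = mean replicate inhibition of at least 70% and a set share of replicates each scoring 70 or more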
Target sequence (Q61009 whole entry, looked up): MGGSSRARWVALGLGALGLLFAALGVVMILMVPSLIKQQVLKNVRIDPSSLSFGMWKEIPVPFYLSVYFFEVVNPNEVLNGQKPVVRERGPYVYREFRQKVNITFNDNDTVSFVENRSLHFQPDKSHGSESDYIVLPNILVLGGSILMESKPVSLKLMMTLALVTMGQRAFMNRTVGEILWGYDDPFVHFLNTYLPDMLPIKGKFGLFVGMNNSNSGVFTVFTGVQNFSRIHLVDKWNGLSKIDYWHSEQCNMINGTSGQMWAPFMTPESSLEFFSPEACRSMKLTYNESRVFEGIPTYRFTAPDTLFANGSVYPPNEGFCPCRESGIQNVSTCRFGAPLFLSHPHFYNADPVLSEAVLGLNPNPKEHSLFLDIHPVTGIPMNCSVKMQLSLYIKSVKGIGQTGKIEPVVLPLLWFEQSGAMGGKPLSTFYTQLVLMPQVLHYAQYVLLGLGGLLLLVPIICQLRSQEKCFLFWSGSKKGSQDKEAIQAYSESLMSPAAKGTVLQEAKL
A number is an active result; - = inactive; . = not tested or not shown; + = active, no number; ! = not confirmed by another sample.

SMILES	SR-BI uptake up	CaV13 ICDI inh	V-ATPase pH	Vif imaging	NTR1 ag	SR-BI DiI inh
C/C(=N\NC(=O)c1c(Br)c(C)nn1C)c1ccc(NC(=O)C(C)Oc2ccc(Cl)cc2C)cc1 (stereo not given)	-	.	-	.	-	76
COCCCNC(=O)c1ccc(Cn2c(=O)c3ccccc3n(CC(=O)NCCc3ccc(OC)c(OC)c3)c2=O)cc1	-	-	-	-	-	80.8
Nc1nc(-c2cc(O)ccc2[N+](=O)[O-])cc(-c2ccccc2)c1[N+](=O)[O-]	-	+	-	-	-	-
COc1ccc(OC)c(-c2cc(C(=O)Nc3cc(C)n(Cc4ccc(Cl)cc4)n3)no2)c1	-	-	-	-	-	89
Cc1ccc(NC(=O)c2cnc(N3CCN(c4ccccn4)CC3)c3ccccc23)c(Br)c1	-	-	-	-	.	78
CCCCC[n+]1cccc2c3ccccc3ccc21	-	-	-	-	-	-
C/C(=N/NC(N)=S)c1cc2ccc(O)cc2oc1=O	-	-	-	-	-	84
O=C(Nc1c2c(nn1-c1ccc(F)cc1)CS(=O)C2)c1ccc2c(c1)OCO2 (stereo not given)	.	-	-	-	-	-
O=C(COc1cccc(Cl)c1)Nc1ccc2c(c1)CCC2	-	-	-	105	-	-
Cn1c(-c2ccsc2)c(-c2cccs2)c2cc(-c3ccc4[nH]ccc4c3)ccc21	-	-	-	-	-	-
Cc1ccc(NC(=O)COC(=O)c2cccc3c(=O)c(C)c(-c4ccccc4)oc23)cc1	-	-	-	-	-	-
CCOC(=O)C1CCN(C(=O)Cc2ccc(-c3ccccc3)cc2)CC1	-	-	-	-	-	-
O=C(Nc1cccc2c1CCCC2)c1ccc(Cl)c([N+](=O)[O-])c1	-	-	-	-	-	-
COc1ccc(C(=O)c2sc3nc(-c4ccc(OC)cc4)ccc3c2N)cc1	-	134	-	-	-	-
COC(=O)c1[nH]c2cc(C)ccc2c1NC(=O)CN1CCOCC1	-	-	-	-	-	-
OCCO	-	.	-	55	-	-
O=C(NN=Cc1ccc(O)cc1O)c1ccccc1NS(=O)(=O)c1cccs1	-	-	-	-	-	97
S=C(Nc1ccccc1)N1CCn2c(nc3ccccc32)C1	-	-	-	58	-	-
Cc1ccc(C(=O)Oc2coc(CSc3nnc(NC(=O)C4CC4)s3)cc2=O)cc1	-	-	-	-	-	-
COc1ccc(OC)c2[nH]c(C(=O)N/N=C/c3ccccc3O)cc12	-	-	-	-	-	124
O=C(NCCCN1CCCC1=O)c1cccc(S(=O)(=O)Nc2ccc(Br)cc2)c1	-	-	-	-	-	-
CCN(CC)CCOC(=O)c1ccc(N/C=C(/C#N)c2nc(-c3cc4ccccc4oc3=O)cs2)cc1	-	-	-	57.6	-	-
COc1ccc(-c2csc(NC(=S)NC(=O)/C=C/c3ccco3)n2)cc1Br	-	-	-	.	-	-
CC(=O)Nc1ccc(S(=O)(=O)NC(C(=O)O)C(C)O)cc1 (stereo not given)	.	-	-	-	-	.
CCOc1ccc(CNC(=O)CCCc2cn(C)c3ccccc23)cc1OC	-	-	-	-	-	-
SMILES	SR-BI uptake up	CaV13 ICDI inh	V-ATPase pH	Vif imaging	NTR1 ag	SR-BI DiI inh
CCN1C(=O)C2(C(C#N)=C(N)Oc3n[nH]c(-c4ccccc4)c32)c2ccccc21 (stereo not given)	-	-	-	-	-	-
Oc1ccc(/C=N/Nc2nccnc2Cl)c(O)c1	-	-	-	81	-	-
CCN(CC)c1ccc(/C=C(/C#N)c2nc3ccccc3[nH]2)c(OC(C)C)c1	-	.	-	.	-	94
CCOC(=O)C1CCCN(CC(=O)Nc2c(C(=O)OC)[nH]c3ccc(C)cc23)C1 (stereo not given)	-	-	-	-	-	-
CCN(CC)CCN1C2=C(C(=O)CC(C)(C)C2)C(c2cccc(F)c2)C2=C1CC(C)(C)CC2=O	-	123.1	-	-	-	-
Cc1ccc(S(=O)(=O)NC(C(=O)Oc2cc3oc(=O)cc(C)c3cc2Cl)C(C)C)cc1 (stereo not given)	-	-	-	-	-	-
COc1ccccc1/C=C/C(=O)Nc1cccc(S(=O)(=O)N2CCOCC2)c1	-	-	-	-	-	85
